Assay results from ChEMBL document CHEMBL4118190, “An SAR study of hydroxy-trifluoromethylpyrazolines as inhibitors of Orai1-mediated store operated Ca2+ entry in MDA-MB-231 breast cancer cells using a convenient Fluorescence Imaging Plate Reader assay” (Bioorg Med Chem, 2018).

Columns and labels:
Format in all cases: cell-based
[1] = test system: MDA-MB-231; assay: Inhibition of endoplasmic reticulum calcium channel in human MDA-MB-231 cells assessed as reduction in endoplasmic reticulum intracellular calcium release at 100 uM pretreated for 15 mins followed by SERCA inhibitor CPA addition measured after 700 secs by PBX dye based FLIPR assay relative to control
Outline: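 Same MDA-MB-231 PBX-dye FLIPR protocol: 15 min compound pretreatment at room temperature, then BAPTA (500 µM) and CPA (10 µM) to deplete ER stores. Peak 1 height after CPA addition (ER Ca2+ release) expressed as % inhibition relative to the DMSO control. Excitation 470–495 nm, emission 515–575 nm.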

[2] = biological target: T1, Calcium release-activated calcium channel protein 1 (Homo sapiens, UniProt Q96D31); assay: Inhibition of […] Orai1-medited store operated calcium entry in human MDA-MB-231 cells at 100 uM pretreated for 15 mins followed by BAPTA addition by PBX dye based FLIPR assay relative to control
Outline: (§1)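 MDA-MB-231 cells seeded 2×10^3/well and used 3 days later. Loaded 1 h at 37 °C with 2 µM PBX calcium dye, 5% signal enhancer and 500 µM probenecid in PSS, pH 7.3. Compound pretreated 15 min at room temperature. Then 500 µM BAPTA, 10 µM CPA, and 0.5 mM CaCl2 700 s after CPA. Read-out: peak 2 height as % inhibition vs DMSO. 95% CI, n = 4.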
Target sequence in this assay (Q96D31 whole entry, looked up): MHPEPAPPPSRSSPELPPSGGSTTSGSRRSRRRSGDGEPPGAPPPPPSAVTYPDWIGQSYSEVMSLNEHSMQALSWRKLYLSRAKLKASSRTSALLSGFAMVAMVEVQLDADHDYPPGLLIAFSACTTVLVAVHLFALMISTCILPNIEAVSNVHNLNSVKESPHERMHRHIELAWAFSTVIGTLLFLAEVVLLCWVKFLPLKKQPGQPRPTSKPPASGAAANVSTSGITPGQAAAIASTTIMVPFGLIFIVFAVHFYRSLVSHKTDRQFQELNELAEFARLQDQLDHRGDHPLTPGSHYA

[3] = biological target: T1, Calcium release-activated calcium channel protein 1; assay: Inhibition of […] Orai1-medited store operated calcium entry in human MDA-MB-231 cells at 300 uM pretreated for 15 mins followed by BAPTA addition by PBX dye based FLIPR assay relative to control; outline: as §1
Target sequence in this assay (Q96D31 whole entry, looked up): as above

[4] = biological target: T1, Calcium release-activated calcium channel protein 1; assay: Inhibition of […] Orai1-medited store operated calcium entry in human MDA-MB-231 cells pretreated for 15 mins followed by BAPTA addition by PBX dye based FLIPR assay; outline: as §1
Target sequence in this assay (Q96D31 whole entry): as the sequence (Q96D31 whole entry, looked up) above

[5] = biological target: T1, Calcium release-activated calcium channel protein 1; assay: Inhibition of […] Orai1-medited store operated calcium entry in human MDA-MB-231 cells at 10 uM pretreated for 15 mins followed by BAPTA addition by PBX dye based FLIPR assay relative to control; outline: as §1
Target sequence in this assay (Q96D31 whole entry, looked up): as above

inhibition [2] | inhibition [3] | IC50 [4] | inhibition [5] | Compound | inhibition [1]
< 10% | 50% |  |  | O=C(Cc1ccccc1)N1N=C(c2ccc(N3CCOCC3)cc2)CC1(O)C(F)(F)F (stereo not given) | < 10%
 |  | 47 µM |  | O=C(Cc1ccccc1)N1N=C(c2cccc(Br)c2)CC1(O)C(F)(F)F (stereo not given) | < 10%
 |  | 79 µM |  | Cc1ccccc1C1=NN(C(=O)Cc2cccc(Cl)c2)C(O)(C(F)(F)F)C1 (stereo not given) | < 10%
 |  | 42 µM |  | Cc1cccc(C2=NN(C(=O)Cc3ccccc3Cl)C(O)(C(F)(F)F)C2)c1 (stereo not given) | < 10%
 |  | 30 µM |  | O=C(Cc1ccccc1)N1N=C(c2ccccc2Br)CC1(O)C(F)(F)F (stereo not given) | < 10%
 |  | 32 µM |  | COc1cccc(CC(=O)N2N=C(c3cccc(C)c3)CC2(O)C(F)(F)F)c1 (stereo not given) | < 10%
< 10% |  |  |  | O=C(Cc1ccccc1)N1N=C(c2ccc(Br)cc2)CC1(O)C(F)(F)F (stereo not given) | < 10%
30% |  |  |  | COc1ccc(CC(=O)N2N=C(c3ccccc3C)CC2(O)C(F)(F)F)cc1 (stereo not given) | < 10%
 |  | 45 µM |  | Cc1cccc(CC(=O)N2N=C(c3cccc(C)c3)CC2(O)C(F)(F)F)c1 (stereo not given) | < 10%
 |  | 47 µM |  | Cc1ccccc1C1=NN(C(=O)Cc2ccc(Cl)cc2)C(O)(C(F)(F)F)C1 (stereo not given) | < 10%
 |  | 75 µM |  | Cc1cccc(C2=NN(C(=O)Cc3cccc(Cl)c3)C(O)(C(F)(F)F)C2)c1 (stereo not given) | < 10%
< 10% |  |  |  | CC(=O)Nc1ccc(C2=NN(C(=O)Cc3ccccc3)C(O)(C(F)(F)F)C2)cc1 (stereo not given) | < 10%
60% |  | 54 µM |  | O=C(Cc1ccccc1)N1N=C(c2cc(Cl)ccc2Cl)CC1(O)C(F)(F)F (stereo not given) | < 10%
< 10% |  |  |  | N#Cc1cccc(C2=NN(C(=O)Cc3ccccc3)C(O)(C(F)(F)F)C2)c1 (stereo not given) | < 10%
60% |  |  |  | COc1cccc(CC(=O)N2N=C(c3ccccc3C)CC2(O)C(F)(F)F)c1 (stereo not given) | < 10%
< 10% |  |  |  | COc1ccc(C2=NN(C(=O)Cc3ccccc3)C(O)(C(F)(F)F)C2)cc1 (stereo not given) | < 10%
36 to 37% |  |  | 14% | COc1cccc(C2=NN(C(=O)Cc3ccccc3)C(O)(C(F)(F)F)C2)c1 (stereo not given) | < 10%

inhibition [2] | inhibition [3] | IC50 [4] | inhibition [5] | Compound | inhibition [1]
 |  | 29 µM |  | O=C(Cc1ccccc1)N1N=C(c2cccc(C(F)(F)F)c2)CC1(O)C(F)(F)F (stereo not given) | < 10%
20% |  |  |  | O=C(Cc1ccccc1)N1N=C(c2ccccn2)CC1(O)C(F)(F)F (stereo not given) | < 10%
 |  | 48 µM |  | O=C(Cc1ccccc1)N1N=C(c2cccc(Cl)c2)CC1(O)C(F)(F)F (stereo not given) | < 10%
 |  | 36 µM |  | Cc1cccc(C2=NN(C(=O)Cc3ccccc3)C(O)(C(F)(F)F)C2)c1 (stereo not given) | < 10%
 |  |  | 20% | Cc1ccccc1C1(O)CC(C(F)(F)F)=NN1C(=O)c1ccccc1 (stereo not given) | < 10%
< 10% |  |  |  | O=C(Cc1ccccc1)N1N=C(c2ccccc2OC(F)(F)F)CC1(O)C(F)(F)F (stereo not given) | < 10%
 |  | 33 µM |  | O=C(Cc1ccccc1)N1N=C(c2ccccc2Cl)CC1(O)C(F)(F)F (stereo not given) | 50%
< 10% |  |  |  | O=C(Cc1ccccc1)N1N=C(c2ccc([N+](=O)[O-])cc2)CC1(O)C(F)(F)F (stereo not given) | < 10%
30% |  |  |  | O=C(Cc1ccccc1)N1N=C(C(F)(F)F)CC1(O)c1ccccc1[N+](=O)[O-] (stereo not given) | 20%
20% |  |  |  | Cc1ccccc1C1=NN(C(=O)c2ccccc2)C(O)(C(F)(F)F)C1 (stereo not given) | < 10%
< 10% |  |  |  | O=C(Cc1ccccc1)N1N=C(c2cccnc2)CC1(O)C(F)(F)F (stereo not given) | < 10%
 |  | 42 µM |  | Cc1ccc(CC(=O)N2N=C(c3cccc(C)c3)CC2(O)C(F)(F)F)cc1 (stereo not given) | < 10%
30% |  |  |  | Cc1cccc(C2=NN(C(=O)c3ccccc3)C(O)(C(F)(F)F)C2)c1 (stereo not given) | < 10%
80% |  | 55 µM |  | O=C(Cc1ccccc1)N1N=C(c2cccc(F)c2F)CC1(O)C(F)(F)F (stereo not given) | < 10%
< 10% |  |  |  | Cc1cccc(C2=NN(C(=O)Cc3ccccc3C)C(O)(C(F)(F)F)C2)c1 (stereo not given) | < 10%
 |  | 42 µM |  | Cc1cccc(CC(=O)N2N=C(c3ccccc3C)CC2(O)C(F)(F)F)c1 (stereo not given) | < 10%
